Test results as given in publication PMC9623233 (Clinical Cancer Research, 2022).

Test: Phase I safety and tolerability: adverse events
Format: in vivo, human
In short: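 Open-label 3+3 escalation of intravenous test compound. Each 4-week cycle was four weekly or two biweekly doses; later arms were biweekly with dexamethasone prophylaxis, or every 3 weeks. AEs were graded by NCI CTCAE v4.0, with laboratory tests, pulmonary function (entry FVC >70%, DLCOc >60%), vital signs, ECG and examination. DLT window: two cycles (8 weeks; 6 weeks for 3-weekly dosing).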

[1] = 12 mg/m^2/q2Wk expansion, worst grade G1
[2] = 12 mg/m^2/q2Wk expansion, worst grade G2
[3] = 12 mg/m^2/q2Wk expansion, worst grade G3
[4] = 12 mg/m^2/q2Wk with and without steroid, Total, all grades
[5] = 12 mg/m^2/q2Wk-steroid expansion, worst grade G1
[6] = 12 mg/m^2/q2Wk-steroid expansion, worst grade G2
[7] = 12 mg/m^2/q2Wk-steroid expansion, worst grade G3

SMILES: C#CCN(c1ccc(C(=O)N[C@@H](CCC(=O)N[C@H](CCC(=O)O)C(=O)O)C(=O)O)cc1)[C@H]1CCc2cc3nc(CO)[nH]c(=O)c3cc21 [CT900, N-[4-[2-propyn-1-yl[(6S)-4,6,7,8-tetrahydro-2-(hydroxymethyl)-4-oxo-3H-cyclopenta [g]quinazolin-6-yl]amino]benzoyl]-l-gamma-glutamyl-D-glutamic acid]
- Anemia, treatment-related [1]: 2 (8) n (%)
- Aspartate aminotransferase increased, treatment-related [1]: 3 (12) n (%)
- Chills, treatment-related [1]: 2 (8) n (%)
- Cough, treatment-related [1]: 8 (32) n (%)
- Decreased appetite, treatment-related [1]: 3 (12) n (%)
- Diarrhea, treatment-related [1]: 4 (16) n (%)
- Fatigue, treatment-related [1]: 12 (48) n (%)
- Nausea, treatment-related [1]: 8 (32) n (%)
- Pneumonitis, treatment-related [1]: 0 (0) n (%)
- Pyrexia, treatment-related [1]: 3 (12) n (%)
- Vomiting, treatment-related [1]: 4 (16) n (%)
- Anemia, treatment-related [2]: 2 (8) n (%)
- Aspartate aminotransferase increased, treatment-related [2]: 1 (4) n (%)
- Chills, treatment-related [2]: 1 (4) n (%)
- Cough, treatment-related [2]: 0 (0) n (%)
- Decreased appetite, treatment-related [2]: 0 (0) n (%)
- Diarrhea, treatment-related [2]: 1 (4) n (%)
- Fatigue, treatment-related [2]: 1 (4) n (%)
- Nausea, treatment-related [2]: 4 (16) n (%)
- Pneumonitis, treatment-related [2]: 4 (16) n (%)
- Pyrexia, treatment-related [2]: 0 (0) n (%)
- Vomiting, treatment-related [2]: 0 (0) n (%)
- Anemia, treatment-related [3]: 0 (0) n (%)
- Aspartate aminotransferase increased, treatment-related [3]: 0 (0) n (%)
- Chills, treatment-related [3]: 0 (0) n (%)
- Cough, treatment-related [3]: 0 (0) n (%)
- Decreased appetite, treatment-related [3]: 0 (0) n (%)
- Diarrhea, treatment-related [3]: 1 (4) n (%)
- Fatigue, treatment-related [3]: 0 (0) n (%)
- Nausea, treatment-related [3]: 0 (0) n (%)
- Pneumonitis, treatment-related [3]: 0 (0) n (%)
- Pyrexia, treatment-related [3]: 0 (0) n (%)
- Vomiting, treatment-related [3]: 0 (0) n (%)
- Anemia, treatment-related [4]: 8 (20) n (%)
- Aspartate aminotransferase increased, treatment-related [4]: 7 (18) n (%)
- Chills, treatment-related [4]: 4 (10) n (%)
- Cough, treatment-related [4]: 9 (23) n (%)
- Decreased appetite, treatment-related [4]: 4 (10) n (%)
- Diarrhea, treatment-related [4]: 9 (23) n (%)
- Fatigue, treatment-related [4]: 21 (53) n (%)
- Nausea, treatment-related [4]: 16 (40) n (%)
- Pneumonitis, treatment-related [4]: 8 (20) n (%)
- Pyrexia, treatment-related [4]: 7 (18) n (%)
- Vomiting, treatment-related [4]: 4 (10) n (%)
- Anemia, treatment-related [5]: 1 (6.7) n (%)
- Aspartate aminotransferase increased, treatment-related [5]: 3 (20) n (%)
- Chills, treatment-related [5]: 1 (6.7) n (%)
- Cough, treatment-related [5]: 1 (6.7) n (%)
- Decreased appetite, treatment-related [5]: 1 (6.7) n (%)
- Diarrhea, treatment-related [5]: 2 (13.3) n (%)
- Fatigue, treatment-related [5]: 6 (40) n (%)
- Nausea, treatment-related [5]: 4 (26.7) n (%)
- Pneumonitis, treatment-related [5]: 1 (6.7) n (%)
- Pyrexia, treatment-related [5]: 4 (26.7) n (%)
- Vomiting, treatment-related [5]: 0 (0) n (%)
- Anemia, treatment-related [6]: 1 (6.7) n (%)
- Aspartate aminotransferase increased, treatment-related [6]: 0 (0) n (%)
- Chills, treatment-related [6]: 0 (0) n (%)
- Cough, treatment-related [6]: 0 (0) n (%)
- Decreased appetite, treatment-related [6]: 0 (0) n (%)
- Diarrhea, treatment-related [6]: 0 (0) n (%)
- Fatigue, treatment-related [6]: 2 (13.3) n (%)
- Nausea, treatment-related [6]: 0 (0) n (%)
- Pneumonitis, treatment-related [6]: 3 (20) n (%)
- Pyrexia, treatment-related [6]: 0 (0) n (%)
- Vomiting, treatment-related [6]: 0 (0) n (%)
- Anemia, treatment-related [7]: 2 (13.3) n (%)
- Aspartate aminotransferase increased, treatment-related [7]: 0 (0) n (%)
- Chills, treatment-related [7]: 0 (0) n (%)
- Cough, treatment-related [7]: 0 (0) n (%)
- Decreased appetite, treatment-related [7]: 0 (0) n (%)
- Diarrhea, treatment-related [7]: 1 (6.7) n (%)
- Fatigue, treatment-related [7]: 0 (0) n (%)
- Nausea, treatment-related [7]: 0 (0) n (%)
- Pneumonitis, treatment-related [7]: 0 (0) n (%)
- Pyrexia, treatment-related [7]: 0 (0) n (%)
- Vomiting, treatment-related [7]: 0 (0) n (%)
- Drug-related, predominantly low-grade pneumonitis (all patients, 10/109): 9%
- Fatal pneumonitis (during the trial): no cases of fatal pneumonitis
- Recommended phase II dose/schedule (intravenous): 12 mg/m^2/q2Wk
- Drug-related NCI CTCAE ≥grade 3 events (qWk schedule 1-6 mg/m^2, 21 patients: anemia, cellulitis, pneumonitis): three
